In brackets after ≈: the same amount, converted by molar mass.
How the values were obtained:
[1] = test system: Acinetobacter baumannii; experiment: Antibacterial activity against wild type Acinetobacter baumannii ATCC BAA-747 by CLSI M100-S17 protocol based method; assay type: functional
[2] = test system: Escherichia coli; experiment: Antibacterial activity against fluoroquinolone resistant Escherichia coli SKM18 by CLSI M100-S17 protocol based method; assay type: functional
[3] = test system: Acinetobacter baumannii; experiment: Antibacterial activity against beta-lactam resistant Acinetobacter baumannii by broth microdilution method; assay type: functional; settings: Acinetobacter baumannii
How it was run: (§1)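 MICs were determined by CLSI broth methods, except that organisms were grown in brain–heart–infusion medium. The panel comprised wild-type and resistant E. coli and A. baumannii strains, including 12 strains whose details are given by reference.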

[4] = test system: Acinetobacter baumannii; experiment: Antibacterial activity against multidrug resistant Acinetobacter baumannii by broth microdilution method; assay type: functional; settings: Acinetobacter baumannii; how it was run: as §1
[5] = test system: Acinetobacter baumannii; experiment: Antibacterial activity against wild type Acinetobacter baumannii by broth microdilution method; assay type: functional; how it was run: as §1
[6] = test system: Acinetobacter baumannii; experiment: Antibacterial activity against carbapenem resistant Acinetobacter baumannii by broth microdilution method; assay type: functional; settings: Acinetobacter baumannii; how it was run: as §1
[7] = test system: Escherichia coli; experiment: Antibacterial activity against wild type Escherichia coli ATCC 25922 by CLSI M100-S17 protocol based method; assay type: functional
[8] = test system: Escherichia coli; experiment: Antibacterial activity against beta-lactam resistant Escherichia coli by broth microdilution method; assay type: functional; settings: Escherichia coli; for MIC: read-out: MIC; how it was run: as §1
[9] = test system: Escherichia coli; experiment: Antibacterial activity against quinolone resistant Escherichia coli by broth microdilution method; assay type: functional; settings: Escherichia coli; for MIC: read-out: MIC; how it was run: as §1
[10] = test system: Escherichia coli; experiment: Selectivity ratio of MIC for wild type Escherichia coli ATCC 25922 in presence of HSA to MIC for wild type Escherichia coli ATCC 25922; assay type: functional
[11] = test system: Acinetobacter baumannii; experiment: Antibacterial activity against aminoglycoside resistant Acinetobacter baumannii by broth microdilution method; assay type: functional; settings: Acinetobacter baumannii; how it was run: as §1
[12] = test system: Acinetobacter baumannii; experiment: Antibacterial activity against quinolone resistant Acinetobacter baumannii by broth microdilution method; assay type: functional; settings: Acinetobacter baumannii; how it was run: as §1
[13] = test system: Escherichia coli; experiment: Antibacterial activity against aminoglycoside resistant Escherichia coli by broth microdilution method; assay type: functional; settings: Escherichia coli; for MIC: read-out: MIC; how it was run: as §1
[14] = test system: Acinetobacter baumannii; experiment: Antibacterial activity against fluoroquinolone resistant Acinetobacter baumannii isolate MMX2240 by CLSI M100-S17 protocol based method; assay type: functional
[15] = Fraction unbound in mouse plasma at 1 uM by equilibrium dialysis method; assay type: ADME, cell-free
[16] = test system: Klebsiella pneumoniae; experiment: Antibacterial activity against wild type Klebsiella pneumoniae ATCC 35657 by CLSI M100-S17 protocol based method; assay type: functional
[17] = test system: Escherichia coli; experiment: Antibacterial activity against Escherichia coli infected in cyclophosphamide treated neutropenic CD1 mouse septicemia model assessed as mouse survival at 20 mg/kg, iv dosed at 1 hr post infection followed by redosing at 5 hrs post infection measured at 96 hrs post infection relative to control; assay type: functional
How it was run: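 Female CD-1 mice were made neutropenic with cyclophosphamide ip, 150 mg/kg on day −4 and 100 mg/kg on day −1. […] Compound was given iv in 3% DMSO/saline at 1 and 5 h postinfection, n = 6 per group. Percent survival was scored at 96 h postinfection.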

[18] = test system: Escherichia coli; experiment: Antibacterial activity against wild type Escherichia coli ATCC 25922 in presence of HSA by CLSI M100-S17 protocol based method; assay type: functional
[19] = test system: Escherichia coli; experiment: Antibacterial activity against quinolone resistance Escherichia coli isolate ELZ4251 harboring gyrA/parC mutant by CLSI M100-S17 protocol based method; assay type: functional
[20] = test system: Escherichia coli; experiment: Antibacterial activity against wild type Escherichia coli by broth microdilution method; assay type: functional; how it was run: as §1
[21] = test system: Escherichia coli; experiment: Antibacterial activity against multidrug resistant Escherichia coli by broth microdilution method; assay type: functional; settings: Escherichia coli; for MIC: read-out: MIC; how it was run: as §1
[22] = test system: Mus musculus; experiment: AUC (0 to 24 hrs) in CD1 mouse plasma at 10 mg/kg, iv by LC-MS/MS analysis; assay type: ADME, organism-based; parameters: time < 24 hr, dose 10 mg/kg, route intravenous; settings: in vivo
How it was run: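 CD-1 mice given a single 10 mg/kg iv dose (n = 3), in either 10% DMSO plus 1% Tween 80 in pH 8.0 phosphate buffer or 20% (2-hydroxypropyl)-β-cyclodextrin in pH 4.0 citrate buffer; plasma exposure measured.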

[23] = test system: Mus musculus; experiment: Terminal half life in CD1 mouse plasma at 10 mg/kg, iv by LC-MS/MS analysis; assay type: ADME, organism-based; settings: in vivo
[24] = test system: Mus musculus; experiment: Volume of distribution at steady state in CD1 mouse plasma at 10 mg/kg, iv by LC-MS/MS analysis; assay type: ADME, organism-based; settings: in vivo

Question: With Cn1c(CN2CCCC2)cc2cc3c(cc21)OCCc1c-3[nH]c(=O)c(C(=O)O)c1O as the compound, how does the MIC [1] read?
Answer: 3.9 µg/mL (≈ 9.53 µM)

Question: What about the MIC [2] of the same compound?
Answer: 1 µg/mL (≈ 2.44 µM)

Question: What about the MIC50 [3] of the same compound?
Answer: 2 µg/mL (≈ 4.88 µM)

Question: What about the MIC90 [3] of the same compound?
Answer: 8 µg/mL (≈ 19.5 µM)

Question: And the MIC ([3]; read-out: MIC)?
Answer: 0.12 to 16 µg/mL (≈ 0.293 to 39.1 µM)

Question: And the MIC50 [4]?
Answer: 2 µg/mL (≈ 4.88 µM)

Question: And the MIC90 [4]?
Answer: 8 µg/mL (≈ 19.5 µM)

Question: And the MIC ([4]; read-out: MIC)?
Answer: 0.12 to 16 µg/mL (≈ 0.293 to 39.1 µM)

Question: What about the MIC50 [5] of the same compound?
Answer: 2 µg/mL (≈ 4.88 µM)

Question: And the MIC90 [5]?
Answer: 8 µg/mL (≈ 19.5 µM)

Question: And the MIC50 [6]?
Answer: 2 µg/mL (≈ 4.88 µM)

Question: What about the MIC90 [6] of the same compound?
Answer: 8 µg/mL (≈ 19.5 µM)

Question: What about the MIC ([6]; read-out: MIC) of the same compound?
Answer: 0.12 to 16 µg/mL (≈ 0.293 to 39.1 µM)

Question: What about the MIC [7] of the same compound?
Answer: 2 µg/mL (≈ 4.88 µM)

Question: What about the MIC50 [8] of the same compound?
Answer: 0.5 µg/mL (≈ 1.22 µM)

Question: What about the MIC90 [8] of the same compound?
Answer: 1 µg/mL (≈ 2.44 µM)

Question: And the MIC [8]?
Answer: 0.25 to 1 µg/mL (≈ 0.611 to 2.44 µM)

Question: And the MIC50 [9]?
Answer: 0.5 µg/mL (≈ 1.22 µM)

Question: What about the MIC90 [9] of the same compound?
Answer: 1 µg/mL (≈ 2.44 µM)

Question: And the MIC [9]?
Answer: 0.25 to 1 µg/mL (≈ 0.611 to 2.44 µM)

Question: What about the Ratio [10] of the same compound?
Answer: 2 - 4

Question: What about the MIC50 [11] of the same compound?
Answer: 2 µg/mL (≈ 4.88 µM)

Question: And the MIC90 [11]?
Answer: 8 µg/mL (≈ 19.5 µM)

Question: And the MIC ([11]; read-out: MIC)?
Answer: 0.12 to 16 µg/mL (≈ 0.293 to 39.1 µM)

Question: And the MIC50 [12]?
Answer: 2 µg/mL (≈ 4.88 µM)

Question: And the MIC90 [12]?
Answer: 8 µg/mL (≈ 19.5 µM)

Question: And the MIC ([12]; read-out: MIC)?
Answer: 0.12 to 16 µg/mL (≈ 0.293 to 39.1 µM)

Question: And the MIC50 [13]?
Answer: 0.5 µg/mL (≈ 1.22 µM)

Question: What about the MIC90 [13] of the same compound?
Answer: 1 µg/mL (≈ 2.44 µM)

Question: And the MIC [13]?
Answer: 0.25 to 1 µg/mL (≈ 0.611 to 2.44 µM)

Question: And the MIC [14]?
Answer: 7.8 µg/mL (≈ 19.1 µM)

Question: And the Fu [15]?
Answer: 0.18

Question: What about the MIC [16] of the same compound?
Answer: 2 µg/mL (≈ 4.88 µM)

Question: And the survival at 20 mg/kg [17]?
Answer: 83%

Question: And the MIC [18]?
Answer: 3.9 µg/mL

Question: What about the MIC [19] of the same compound?
Answer: 3.1 µg/mL (≈ 7.57 µM)

Question: And the MIC50 [20]?
Answer: 0.5 µg/mL (≈ 1.22 µM)

Question: What about the MIC90 [20] of the same compound?
Answer: 1 µg/mL (≈ 2.44 µM)

Question: What about the MIC50 [21] of the same compound?
Answer: 0.5 µg/mL (≈ 1.22 µM)

Question: What about the MIC90 [21] of the same compound?
Answer: 1 µg/mL (≈ 2.44 µM)

Question: And the MIC [21]?
Answer: 0.25 to 1 µg/mL (≈ 0.611 to 2.44 µM)

Question: Which MIC [1] does the source give for CN(C)Cc1cc2cc3c(cc2n1C)OCCc1c-3[nH]c(=O)c(C(=O)O)c1O here?
Answer: 2 µg/mL (≈ 5.22 µM)

Question: And the MIC [2]?
Answer: 1 µg/mL (≈ 2.61 µM)

Question: What about the MIC50 [3] of the same compound?
Answer: 2 µg/mL (≈ 5.22 µM)

Question: What about the MIC90 [3] of the same compound?
Answer: 16 µg/mL (≈ 41.7 µM)

Question: And the MIC50 [4]?
Answer: 2 µg/mL (≈ 5.22 µM)

Question: And the MIC90 [4]?
Answer: 16 µg/mL (≈ 41.7 µM)

Question: And the MIC [5]?
Answer: 0.25 to 16 µg/mL (≈ 0.652 to 41.7 µM)

Question: And the MIC50 [5]?
Answer: 2 µg/mL (≈ 5.22 µM)

Question: And the MIC90 [5]?
Answer: 16 µg/mL (≈ 41.7 µM)

Question: What about the MIC50 [6] of the same compound?
Answer: 2 µg/mL (≈ 5.22 µM)

Question: What about the MIC90 [6] of the same compound?
Answer: 16 µg/mL (≈ 41.7 µM)

Question: And the MIC [7]?
Answer: 1 µg/mL (≈ 2.61 µM)

Question: What about the AUC [22] of the same compound?
Answer: 2.93 µg·h/mL

Question: What about the MIC50 [8] of the same compound?
Answer: 0.5 µg/mL (≈ 1.3 µM)

Question: What about the MIC90 [8] of the same compound?
Answer: 2 µg/mL (≈ 5.22 µM)

Question: What about the MIC [8] of the same compound?
Answer: 0.25 to 8 µg/mL (≈ 0.652 to 20.9 µM)

Question: What about the MIC50 [9] of the same compound?
Answer: 0.5 µg/mL (≈ 1.3 µM)

Question: What about the MIC90 [9] of the same compound?
Answer: 2 µg/mL (≈ 5.22 µM)

Question: And the MIC [9]?
Answer: 0.25 to 8 µg/mL (≈ 0.652 to 20.9 µM)

Question: What about the Ratio [10] of the same compound?
Answer: 2 - 4

Question: And the MIC50 [11]?
Answer: 2 µg/mL (≈ 5.22 µM)

Question: What about the MIC90 [11] of the same compound?
Answer: 16 µg/mL (≈ 41.7 µM)

Question: What about the MIC50 [12] of the same compound?
Answer: 2 µg/mL (≈ 5.22 µM)

Question: And the MIC90 [12]?
Answer: 16 µg/mL (≈ 41.7 µM)

Question: What about the MIC50 [13] of the same compound?
Answer: 0.5 µg/mL (≈ 1.3 µM)

Question: What about the MIC90 [13] of the same compound?
Answer: 2 µg/mL (≈ 5.22 µM)

Question: What about the MIC [13] of the same compound?
Answer: 0.25 to 8 µg/mL (≈ 0.652 to 20.9 µM)

Question: And the MIC [14]?
Answer: 3.9 µg/mL (≈ 10.2 µM)

Question: What about the Fu [15] of the same compound?
Answer: 0.21

Question: What about the MIC [16] of the same compound?
Answer: 1 µg/mL (≈ 2.61 µM)

Question: What about the MIC [18] of the same compound?
Answer: 2 µg/mL

Question: And the “beta t1/2” value [23]?
Answer: 3.1 h

Question: What about the Vdss [24] of the same compound?
Answer: 7.6 L/kg

Question: What about the MIC [19] of the same compound?
Answer: 1.6 µg/mL (≈ 4.17 µM)

Question: And the MIC50 [20]?
Answer: 0.5 µg/mL (≈ 1.3 µM)

Question: What about the MIC90 [20] of the same compound?
Answer: 2 µg/mL (≈ 5.22 µM)

Question: What about the MIC50 [21] of the same compound?
Answer: 0.5 µg/mL (≈ 1.3 µM)

Question: And the MIC90 [21]?
Answer: 2 µg/mL (≈ 5.22 µM)

Question: And the MIC [21]?
Answer: 0.25 to 8 µg/mL (≈ 0.652 to 20.9 µM)

From ChEMBL document CHEMBL4190388, “Discovery and Optimization of Indolyl-Containing 4-Hydroxy-2-Pyridone Type II DNA Topoisomerase Inhibitors Active against Multidrug Resistant Gram-negative Bacteria” (J Med Chem, 2018)
